From ChEMBL document CHEMBL2169882, “Exploration of novel 3-substituted azetidine derivatives as triple reuptake inhibitors” (J Med Chem, 2012)
Calls of active or inactive are those of the source. The calls are words filed in the database; no cut-off is given here.

What was measured:
[1] = target: T1, Sodium-dependent noradrenaline transporter (Homo sapiens, UniProt P23975); conditions: HEK293, at 0.1 µM
[2] = target: T2, Sodium-dependent serotonin transporter (Homo sapiens, UniProt P31645); conditions: HEK293, at 0.1 µM
Target sequence in this assay (P31645 whole entry, looked up): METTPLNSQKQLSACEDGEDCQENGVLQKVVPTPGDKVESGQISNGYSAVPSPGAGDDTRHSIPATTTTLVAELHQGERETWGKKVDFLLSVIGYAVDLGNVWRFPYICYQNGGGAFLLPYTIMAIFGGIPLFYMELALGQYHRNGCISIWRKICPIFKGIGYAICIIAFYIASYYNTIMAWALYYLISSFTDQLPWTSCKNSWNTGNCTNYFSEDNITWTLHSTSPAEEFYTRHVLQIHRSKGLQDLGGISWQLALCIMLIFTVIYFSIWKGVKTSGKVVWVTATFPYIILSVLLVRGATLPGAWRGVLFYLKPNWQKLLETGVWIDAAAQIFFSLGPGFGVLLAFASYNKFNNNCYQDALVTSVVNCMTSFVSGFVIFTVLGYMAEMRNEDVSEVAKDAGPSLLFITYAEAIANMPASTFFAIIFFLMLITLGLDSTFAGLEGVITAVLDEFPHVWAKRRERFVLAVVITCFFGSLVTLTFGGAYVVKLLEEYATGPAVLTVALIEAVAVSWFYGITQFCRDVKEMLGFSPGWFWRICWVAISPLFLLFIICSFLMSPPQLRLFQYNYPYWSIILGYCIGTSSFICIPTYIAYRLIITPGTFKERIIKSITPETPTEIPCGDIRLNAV

[3] = target: T3, Sodium-dependent dopamine transporter (Homo sapiens, UniProt Q01959); conditions: HEK293, at 0.1 µM
T3 sequence (Q01959 whole entry): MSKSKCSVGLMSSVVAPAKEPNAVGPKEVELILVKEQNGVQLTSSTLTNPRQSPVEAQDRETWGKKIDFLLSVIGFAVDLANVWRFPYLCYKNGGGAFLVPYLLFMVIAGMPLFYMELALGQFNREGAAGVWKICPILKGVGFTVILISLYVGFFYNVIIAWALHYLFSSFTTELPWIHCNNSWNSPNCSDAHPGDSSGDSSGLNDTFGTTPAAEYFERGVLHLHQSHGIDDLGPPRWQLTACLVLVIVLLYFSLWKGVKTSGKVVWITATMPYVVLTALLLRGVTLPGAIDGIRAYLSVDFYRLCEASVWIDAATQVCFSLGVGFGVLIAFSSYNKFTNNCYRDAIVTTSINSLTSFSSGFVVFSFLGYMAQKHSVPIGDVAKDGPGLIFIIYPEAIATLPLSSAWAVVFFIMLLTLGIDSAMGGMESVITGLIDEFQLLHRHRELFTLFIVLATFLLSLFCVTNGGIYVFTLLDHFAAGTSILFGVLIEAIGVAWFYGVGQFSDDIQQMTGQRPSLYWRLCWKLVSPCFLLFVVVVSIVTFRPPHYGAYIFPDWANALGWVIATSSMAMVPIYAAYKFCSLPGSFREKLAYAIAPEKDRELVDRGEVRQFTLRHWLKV

[4] = target: T1, Sodium-dependent noradrenaline transporter; type: cell-based, HEK293
[5] = target: T3, Sodium-dependent dopamine transporter; type: cell-based, HEK293
[6] = target: T2, Sodium-dependent serotonin transporter; type: cell-based, HEK293
Target sequence in this assay (P31645 whole entry): as the sequence (P31645 whole entry, looked up) above

[7] = target: CYP3A4 (Homo sapiens, UniProt P08684); test: Inhibition of human recombinant CYP3A4 at 10 uM after 5 mins by fluorescence assay
Chain of CYP3A4 (P08684 whole entry): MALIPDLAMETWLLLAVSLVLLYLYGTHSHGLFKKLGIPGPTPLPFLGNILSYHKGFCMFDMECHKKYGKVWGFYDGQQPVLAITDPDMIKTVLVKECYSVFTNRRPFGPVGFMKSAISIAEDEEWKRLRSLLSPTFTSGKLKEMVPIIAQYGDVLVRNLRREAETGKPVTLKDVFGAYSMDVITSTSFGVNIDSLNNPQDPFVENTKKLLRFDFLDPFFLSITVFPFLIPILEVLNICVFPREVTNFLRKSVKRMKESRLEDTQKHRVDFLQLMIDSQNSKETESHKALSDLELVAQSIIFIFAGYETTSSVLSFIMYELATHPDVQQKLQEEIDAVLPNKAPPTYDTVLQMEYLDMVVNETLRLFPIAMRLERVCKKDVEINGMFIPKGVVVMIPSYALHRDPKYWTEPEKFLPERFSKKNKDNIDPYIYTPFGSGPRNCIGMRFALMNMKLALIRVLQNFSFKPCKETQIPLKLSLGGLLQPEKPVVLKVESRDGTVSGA
Summary of the method: (§1)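 Single-point screen at 10 μM against human CYP2D6 or CYP3A4, using a VIVID CYP enzyme kit. Results were expressed as percentage inhibition.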

[8] = target: CYP2D6 (Homo sapiens, UniProt P10635); test: Inhibition of human recombinant CYP2D6 at 10 uM after 5 mins by fluorescence assay
Chain of CYP2D6 (P10635 whole entry): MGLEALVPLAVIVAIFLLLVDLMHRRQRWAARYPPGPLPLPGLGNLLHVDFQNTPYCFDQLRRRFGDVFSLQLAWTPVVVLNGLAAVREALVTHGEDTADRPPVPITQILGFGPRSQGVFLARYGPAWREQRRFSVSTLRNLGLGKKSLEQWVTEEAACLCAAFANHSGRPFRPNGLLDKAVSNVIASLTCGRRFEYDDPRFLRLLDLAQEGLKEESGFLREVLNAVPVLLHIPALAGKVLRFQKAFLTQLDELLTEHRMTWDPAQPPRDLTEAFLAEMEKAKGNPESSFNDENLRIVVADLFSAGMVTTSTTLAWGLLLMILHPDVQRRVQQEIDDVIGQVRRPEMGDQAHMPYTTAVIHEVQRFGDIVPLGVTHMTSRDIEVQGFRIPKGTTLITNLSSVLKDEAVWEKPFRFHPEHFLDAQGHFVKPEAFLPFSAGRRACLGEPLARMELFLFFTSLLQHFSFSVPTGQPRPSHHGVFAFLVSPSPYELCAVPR
Summary of the method: as §1

[9] = target: Voltage-gated inwardly rectifying potassium channel KCNH2 (Homo sapiens, UniProt Q12809); test: Inhibition of human ERG expressed in CHOK1 cells by patch clamp technique; type: cell-based, CHO-K1
Chain of Voltage-gated inwardly rectifying potassium channel KCNH2 (Q12809 whole entry): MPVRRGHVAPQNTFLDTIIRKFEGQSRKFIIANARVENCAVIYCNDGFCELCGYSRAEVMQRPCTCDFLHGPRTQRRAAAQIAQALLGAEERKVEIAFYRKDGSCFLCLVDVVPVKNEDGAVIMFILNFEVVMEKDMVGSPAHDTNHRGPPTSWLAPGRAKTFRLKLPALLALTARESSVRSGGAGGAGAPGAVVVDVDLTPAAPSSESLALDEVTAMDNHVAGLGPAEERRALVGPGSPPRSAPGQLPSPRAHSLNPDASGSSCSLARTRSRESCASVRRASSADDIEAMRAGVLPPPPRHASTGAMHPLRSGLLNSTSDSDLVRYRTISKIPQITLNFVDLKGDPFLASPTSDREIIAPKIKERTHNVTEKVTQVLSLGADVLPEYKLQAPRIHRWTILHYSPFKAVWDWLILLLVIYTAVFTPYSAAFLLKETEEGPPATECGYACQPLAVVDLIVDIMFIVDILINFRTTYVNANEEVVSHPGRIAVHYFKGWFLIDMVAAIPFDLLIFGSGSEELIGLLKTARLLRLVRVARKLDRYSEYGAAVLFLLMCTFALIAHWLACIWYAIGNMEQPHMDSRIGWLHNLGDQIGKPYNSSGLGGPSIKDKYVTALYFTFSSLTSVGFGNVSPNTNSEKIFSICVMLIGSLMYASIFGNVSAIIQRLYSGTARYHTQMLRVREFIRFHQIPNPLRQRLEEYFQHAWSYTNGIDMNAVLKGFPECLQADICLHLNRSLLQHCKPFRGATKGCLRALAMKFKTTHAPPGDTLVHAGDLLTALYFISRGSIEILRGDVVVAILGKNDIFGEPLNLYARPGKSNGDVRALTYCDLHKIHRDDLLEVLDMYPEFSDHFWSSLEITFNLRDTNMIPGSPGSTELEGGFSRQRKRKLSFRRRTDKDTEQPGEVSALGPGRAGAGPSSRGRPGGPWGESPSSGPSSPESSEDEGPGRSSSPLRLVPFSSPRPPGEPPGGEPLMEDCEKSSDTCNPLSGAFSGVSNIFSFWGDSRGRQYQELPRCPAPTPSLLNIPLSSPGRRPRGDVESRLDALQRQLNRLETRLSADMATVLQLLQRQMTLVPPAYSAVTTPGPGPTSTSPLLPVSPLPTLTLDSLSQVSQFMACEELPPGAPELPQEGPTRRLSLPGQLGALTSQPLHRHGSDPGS

[10] = test system: Liver microsomes; test: Stability in human liver microsomes assessed as compound remaining at 1 uM after 0.5 hrs by BD Gentest assay; type: ADME, Microsome
[11] = AUC (all) in Sprague-Dawley rat at 1 mg/kg, iv; type: ADME, organism-based; set-up: dose 1 mg/kg, route intravenous; conditions: plasma
[12] = Apparent volume of distribution during terminal phase in Sprague-Dawley rat at 2 mg/kg, po; type: ADME, organism-based; set-up: dose 2 mg/kg, route oral; conditions: in vivo, read-out: Vz/F
[13] = test system: Rattus norvegicus; test: AUC (infinity) in Sprague-Dawley rat at 2 mg/kg, po; type: ADME, organism-based, Plasma; set-up: time infinity, dose 2 mg/kg, route oral; conditions: in vivo
[14] = Mean residence time ( 0 to t ) in Sprague-Dawley rat at 2 mg/kg, po; type: ADME, organism-based; set-up: dose 2 mg/kg, route oral; conditions: in vivo
[15] = Apparent oral clearance in Sprague-Dawley rat at 1 mg/kg, iv; type: ADME, organism-based; set-up: dose 1 mg/kg; conditions: in vivo
[16] = Terminal half life in Sprague-Dawley rat at 1 mg/kg, iv; type: ADME, organism-based; set-up: dose 1 mg/kg, route intravenous; conditions: in vivo, read-out: beta t1/2 (converted)
[17] = test system: Rattus norvegicus; test: Apparent volume of distribution during terminal phase in Sprague-Dawley rat at 1 mg/kg, iv; type: ADME, organism-based; set-up: dose 1 mg/kg, route intravenous; conditions: in vivo
[18] = Apparent oral clearance in Sprague-Dawley rat at 2 mg/kg, po; type: ADME, organism-based; set-up: dose 2 mg/kg, route oral; conditions: in vivo
[19] = test system: Rattus norvegicus; test: Oral bioavailability in Sprague-Dawley rat at 2 mg/kg; type: ADME, organism-based; conditions: in vivo
[20] = Mean residence time ( 0 to t ) in Sprague-Dawley rat at 1 mg/kg, iv; type: ADME, organism-based; set-up: dose 1 mg/kg, route intravenous; conditions: in vivo
[21] = AUC (all) in Sprague-Dawley rat at 2 mg/kg, po; type: ADME, organism-based; set-up: dose 2 mg/kg, route oral; conditions: plasma
[22] = Tmax in Sprague-Dawley rat at 2 mg/kg, po; type: ADME, organism-based; set-up: dose 2 mg/kg, route oral; conditions: in vivo
[23] = Cmax in Sprague-Dawley rat at 1 mg/kg, iv; type: ADME, organism-based; set-up: dose 1 mg/kg, route intravenous; conditions: in vivo
[24] = test system: Rattus norvegicus; test: AUC (infinity) in Sprague-Dawley rat at 1 mg/kg, iv; type: ADME, organism-based, Plasma; set-up: time infinity, dose 1 mg/kg, route intravenous; conditions: in vivo
[25] = Terminal half life in Sprague-Dawley rat at 2 mg/kg, po; type: ADME, organism-based; set-up: dose 2 mg/kg, route oral; conditions: in vivo, read-out: beta t1/2 (converted)
[26] = Cmax in Sprague-Dawley rat at 2 mg/kg, po; type: ADME, organism-based; set-up: dose 2 mg/kg, route oral; conditions: in vivo
[27] = Ratio of drug level from brain to plasma in ICR mouse at 10 mg/kg, ip from 30 mins to 3 hrs by LC-MS/MS analysis; type: ADME, organism-based; set-up: dose 10 mg/kg, route intraperitoneal; conditions: read-out: BPR
[28] = test system: Mus musculus; test: Antidepressant activity in iv dosed ICR mouse assessed as reduction in immobility time dosed 0.5 hrs before forced swimming test; type: functional, organism-based
Summary of the method: (§2)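 ICR mice were tested in the Porsolt forced swimming test with a 30 min pretreatment. Doses were 2.5, 5.0 and 10.0 mg/kg IV or 10, 20 and 40 mg/kg PO. Read-out was immobility time, compared with vehicle. Venlafaxine was the positive control.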

[29] = test system: Mus musculus; test: Antidepressant activity in ICR mouse assessed as reduction in immobility time at 10 mg/kg, iv after 0.5 hrs by forced swimming test; type: functional, organism-based; set-up: dose 10 mg/kg
Summary of the method: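 ICR mice; forced swimming test following Porsolt's method. Intravenous dosing 0.5 h before the test at 2.5, 5.0 and 10.0 mg/kg. Read-out was immobility time, compared with vehicle-treated mice.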

[30] = test system: Mus musculus; test: Antidepressant activity in po dosed ICR mouse assessed as reduction in immobility time dosed 0.5 hrs before forced swimming test; type: functional, organism-based
Summary of the method: as §2

T1 sequence (P23975 whole entry): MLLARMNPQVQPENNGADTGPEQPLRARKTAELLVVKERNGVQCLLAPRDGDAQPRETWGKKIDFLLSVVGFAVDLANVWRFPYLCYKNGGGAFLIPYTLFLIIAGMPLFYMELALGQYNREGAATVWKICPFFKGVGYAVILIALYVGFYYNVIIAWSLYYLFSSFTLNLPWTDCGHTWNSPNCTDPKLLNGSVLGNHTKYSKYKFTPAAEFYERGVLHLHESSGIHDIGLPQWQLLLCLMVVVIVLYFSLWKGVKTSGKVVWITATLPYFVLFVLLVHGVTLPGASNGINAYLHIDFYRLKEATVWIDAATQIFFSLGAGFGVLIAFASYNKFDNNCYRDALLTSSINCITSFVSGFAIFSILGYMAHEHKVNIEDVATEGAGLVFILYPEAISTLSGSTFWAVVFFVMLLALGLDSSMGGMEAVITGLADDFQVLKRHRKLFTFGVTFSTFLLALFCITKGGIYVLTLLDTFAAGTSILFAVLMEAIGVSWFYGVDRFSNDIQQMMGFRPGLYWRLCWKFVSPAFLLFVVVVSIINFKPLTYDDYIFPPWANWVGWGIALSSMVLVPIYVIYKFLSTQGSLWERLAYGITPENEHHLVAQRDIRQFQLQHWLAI

Fc1ccc(C(OCCN2CCN(CCCc3ccccc3)CC2)c2ccc(F)cc2)cc1
inhibition [1]: -5.9%
inhibition [2]: 1.9%

Fc1cc(C(Oc2ccccc2)C2CNC2)ccc1Cl (centres undefined)
inhibition [3]: 30%
IC50 [4]: 21 nM
inhibition [1]: 76%
inhibition [2]: 49%
IC50 [5]: 148 nM
IC50 [6]: 142 nM

Clc1ccc(OC(c2ccc3ccccc3c2)C2CNC2)cc1Cl (centres undefined)
inhibition [3]: 68%
IC50 [4]: 16 nM
inhibition [1]: 79%
inhibition at 5 min, 10 µM [7]: 41%
inhibition [2]: 28%
IC50 [5]: 54 nM
inhibition at 5 min, 10 µM [8]: 25%
IC50 [6]: 35 nM

Clc1ccc(C(OCc2ccccc2)C2CNC2)cc1Cl (centres undefined)
inhibition [3]: 12%
inhibition [1]: 30%
inhibition [2]: 12%

CCOC(c1ccccc1)C1CNC1 (centres undefined)
inhibition [3]: 3%
inhibition [1]: 4.5%
inhibition [2]: 4%

CCOC(c1ccc(Cl)c(Cl)c1)C1CNC1 (centres undefined)
inhibition [3]: 30%
inhibition [1]: 49%
inhibition [2]: 28%

OC(c1ccccc1)C1CNC1 (centres undefined)
inhibition [3]: 3.9%
inhibition [1]: 0.2%
inhibition [2]: 1.7%

CCCOC(c1ccc(Cl)c(Cl)c1)C1CNC1 (centres undefined)
inhibition [3]: 74%
IC50 [4]: 10 nM
inhibition [1]: 87%
inhibition [2]: 39%
IC50 [5]: 32 nM
IC50 [6]: 44 nM

CCCOC(c1ccc2ccccc2c1)C1CNC1.Cl (centres undefined)
inhibition [3]: 48%
IC50 [4]: 12 nM
IC50 [9]: 980 nM
Stability [10]: Stable
inhibition [1]: 87%
AUC [11]: 211 ng·h/mL
Vd/F [12]: 249 L/kg
AUC [13]: 49.4 ng·h/mL
MRT last [14]: 2.2 h
inhibition [2]: 77%
CL/F [15]: 78.3 mL/min/kg
half-life [16]: 0.7 h
Vz/F [17]: 4.8 L/kg
CL/F [18]: 775 mL/min/kg
F [19]: 5.7%
MRT last [20]: 0.9 h
AUC [21]: 23.9 ng·h/mL
IC50 [5]: 72 nM
Tmax [22]: 1 h
Cmax [23]: 198 ng/mL
AUC [24]: 214.6 ng·h/mL
IC50 [6]: 6.8 nM
half-life [25]: 4.8 h
Cmax [26]: 7.3 ng/mL
Kp [27]: 0.86

Clc1ccc(C(Oc2ccccc2)C2CNC2)cc1 (centres undefined)
inhibition [3]: 36%
inhibition [1]: 68%
inhibition [2]: 22%

c1ccc(COC(c2ccccc2)C2CNC2)cc1 (centres undefined)
inhibition [3]: 2%
inhibition [1]: 9.4%
inhibition [2]: 12%

CNCCC(Oc1ccccc1OC)c1ccccc1 (centres undefined)
inhibition [3]: 9.8%
inhibition [2]: 9.9%

Cl.c1ccc(OC(c2ccc3ccccc3c2)C2CNC2)cc1 (centres undefined)
inhibition [3]: 64%
IC50 [4]: 3.1 nM
Stability [10]: Stable
inhibition [1]: 90%
inhibition at 5 min, 10 µM [7]: 12%
AUC [11]: 153 ng·h/mL
Vd/F [12]: 241 L/kg
Activity [28]: Dose-dependent effect
AUC [13]: 41.7 ng·h/mL
MRT last [14]: 2 h
inhibition [2]: 64%
Activity [29]: Active
CL/F [15]: 107 mL/min/kg
half-life [16]: 1.4 h
Vz/F [17]: 13.1 L/kg
CL/F [18]: 812 mL/min/kg
F [19]: 5.8%
Activity [30]: Dose-dependent effect
MRT last [20]: 1.73 h
AUC [21]: 17.9 ng·h/mL
IC50 [5]: 35 nM
Tmax [22]: 1.3 h
Cmax [23]: 112 ng/mL
AUC [24]: 159.7 ng·h/mL
inhibition at 5 min, 10 µM [8]: 16%
IC50 [6]: 8.3 nM
half-life [25]: 3.3 h
Cmax [26]: 5.6 ng/mL
Kp [27]: 2.7

COc1ccc(C(CN(C)C)C2(O)CCCCC2)cc1 (centres undefined)
Activity [29]: Active

CCOC(c1ccc(Cl)cc1)C1CNC1 (centres undefined)
inhibition [3]: 7.3%
inhibition [1]: 10%
inhibition [2]: 4.6%

Clc1ccc(C(Oc2ccccc2)C2CNC2)cc1Cl (centres undefined)
inhibition [3]: 58%
inhibition [1]: 89%
inhibition [2]: 16%

OC(c1ccc(Cl)cc1)C1CNC1 (centres undefined)
inhibition [3]: 2.1%
inhibition [1]: 3.5%
inhibition [2]: 2%

c1ccc(OC(c2ccccc2)C2CNC2)cc1 (centres undefined)
inhibition [3]: 9.3%
inhibition [1]: 18%
inhibition [2]: 25%

COC(c1ccccc1)C1CNC1 (centres undefined)
inhibition [3]: 2.2%
inhibition [1]: 1.5%
inhibition [2]: 3.3%

Fc1cc(C(Oc2ccccc2F)C2CNC2)ccc1Cl (centres undefined)
inhibition [3]: 29%
inhibition [1]: 81%
inhibition [2]: 41%

Clc1ccc(C(OCc2ccccc2)C2CNC2)cc1 (centres undefined)
inhibition [3]: 5.7%
inhibition [1]: 16%
inhibition [2]: 12%

COC(c1ccc(Cl)c(Cl)c1)C1CNC1 (centres undefined)
inhibition [3]: 22%
inhibition [1]: 47%
inhibition [2]: 16%

COC(c1ccc(Cl)cc1)C1CNC1 (centres undefined)
inhibition [3]: 2.6%
inhibition [1]: 7.7%
inhibition [2]: 3.9%
